High-throughput results from PubChem BioAssay.
KCNQ1 inh: blocks the human KCNQ1 potassium channel; P51787; CHO-K1 KCNQ1, FluxOR thallium flux fluorescence; stronger effect = higher value; B-score at 10 µM; actives 1.3% (n = 310,000); AID 2642;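 active = compounds whose thallium flux B-score, printed positive for inhibition, exceeds three library SD while starting fluorescence stays within three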;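 note: channel opened by potassium depolarization with thallium stimulus after 20 min compound exposure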
Target sequence (P51787 whole entry, looked up): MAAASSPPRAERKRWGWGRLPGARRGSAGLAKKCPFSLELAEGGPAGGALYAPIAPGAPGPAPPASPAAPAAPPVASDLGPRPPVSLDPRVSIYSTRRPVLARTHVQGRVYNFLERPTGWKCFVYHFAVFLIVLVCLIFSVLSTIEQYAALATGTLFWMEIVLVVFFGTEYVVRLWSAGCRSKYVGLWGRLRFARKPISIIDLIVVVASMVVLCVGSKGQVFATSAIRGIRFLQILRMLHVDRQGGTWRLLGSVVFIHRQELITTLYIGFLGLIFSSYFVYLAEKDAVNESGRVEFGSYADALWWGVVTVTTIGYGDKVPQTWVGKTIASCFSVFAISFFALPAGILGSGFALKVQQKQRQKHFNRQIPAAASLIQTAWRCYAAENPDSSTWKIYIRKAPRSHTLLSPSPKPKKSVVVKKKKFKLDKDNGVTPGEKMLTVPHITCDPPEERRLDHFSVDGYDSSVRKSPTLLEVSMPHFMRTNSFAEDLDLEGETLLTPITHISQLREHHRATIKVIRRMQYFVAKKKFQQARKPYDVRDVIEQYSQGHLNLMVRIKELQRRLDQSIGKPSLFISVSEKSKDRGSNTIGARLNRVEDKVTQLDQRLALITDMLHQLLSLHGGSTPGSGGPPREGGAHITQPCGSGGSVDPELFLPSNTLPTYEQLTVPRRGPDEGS
Kir21 block: Kir2.1 (mouse) channel inhibition | actives 0.85% (n = 310,000) | HEK293-Kir2.1, FluxOR thallium flux fluorescence; stronger effect = lower value | P35561 | B-score at 10 µM;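 active = fluorescence ratio B-score at or below minus 3 SD of library scores, with starting-brightness B-score within 2 SD, cut at about -4.2 in these data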;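 note: channel flux triggered by added potassium and thallium sulfate stimulus; B-score of peak minus minimum fluorescence over baseline after thallium stimulus; more negative B-score means stronger Kir2.1 block with less thallium influx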
KCNK9 block: blocks the human KCNK9 two-pore domain potassium channel | actives 1.2% (n = 310,000) | Q9NPC2 | B-score at 10 µM | AID 488922 | HEK293 KCNK9, FluxOR thallium flux fluorescence; stronger effect = lower value;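 active = ratio B-score over 3 SD below the library mean, with starting fluorescence within 5 SD of its mean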;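 note: negative B-score means less thallium flux so channel inhibition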
KCNK3 inh: human KCNK3 channel inhibition, primary screen. actives 0.84% (n = 340,000). O14649. CHO-KCNK3 thallium flux, FluxOR fluorescence; stronger effect = lower value. B-score at 10 µM;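 active = B-score under library mean minus 4 SD, starting fluorescence ratio at most library mean plus 5 SD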;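 note: more negative B-score means stronger inhibition of thallium flux through KCNK3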
KCNQ1 act: human KCNQ1 channel potentiation or activation; actives 0.35% (n = 310,000); P51787; CHO-K1 KCNQ1, thallium flux FluxOR fluorescence; stronger effect = higher value; B-score at 10 µM;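 active = fluorescence ratio B-score, a plate-corrected score, at least three library SD, with initial intensity B-score within 5 SD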
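Assay system: stable KCNQ1 CHO-K1 line; medium: assay buffer, equal DMSO in all wells; timing: 90 min dye loading and 20 min compound exposure, both at room temperature; technique: kinetic FluxOR thallium fluorescence, 10-s 1-Hz baseline, 110-s post-stimulus read; read-out basis: B score of baseline-normalized fluorescence ratio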
hERG rescue: hERG (human) protection from proarrhythmic block; CHO-hERG, FluxOR thallium flux, dofetilide IC70 present; activation (rescue from dofetilide block), less the hit threshold, % at 10 µM; Q12809; AID 1511; actives 0.51% (n = 310,000);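 active = activation above the mean of controls blocked by dofetilide plus 5 SD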;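 note: thallium influx through hERG after potassium depolarization seen as dye fluorescence rise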
KCNK9 inh conf: human KCNK9 inhibitor confirmation | HEK293 KCNK9 cells, FluxOR thallium flux fluorescence | inhibition, % at 10 µM | shares compounds with KCNK9 block | actives 43% (n = 4,900);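 active = thallium signal inhibited by more than 5 SD of the compound-free buffer control wells, on both duplicate plates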;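 note: 0% = assay buffer control wells without compound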
Kir2-1 spec: selectivity of KCNK9 modulators against mouse Kir2.1. AID 492993. actives 4% (n = 4,900). Kir2.1 cells, FluxOR thallium flux fluorescence. inhibition, % at 10 µM. shares compounds with KCNK9 block;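 active = thallium signal drop more than 5 SD beyond the mean of the no-compound control wells, seen in both duplicate plates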;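 note: signal is fluorescence rise after thallium addition divided by baseline fluorescence; plate controls were assay buffer only for no effect and full block by chlorpromazine control for full effect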
HEK293 Tl ctr: non-induced cell nonspecific activity of KCNK9 modulators | shares compounds with KCNK9 block | non-induced KCNK9-HEK293, FluxOR thallium flux | inhibition, % at 10 µM | actives 40% (n = 4,900) | AID 492997;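 active = thallium signal drop beyond 5 SD of the untreated control mean, on both duplicate plates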;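 note: plate controls were buffer only IC0 wells for no effect and SID17386958 at its maximal inhibitory level for full effect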
Numbers without * were called inactive; i = inactive; . = no result given. Rows were chosen to be rich in hits. Some 3.7% of all compounds tested hit in one or more screens of this group.

SMILES	KCNQ1 inh	Kir21 block	KCNK9 block	KCNK3 inh	KCNQ1 act	hERG rescue	KCNK9 inh conf	Kir2-1 spec	HEK293 Tl ctr
O=C(CN1CCN(c2cccc(C(F)(F)F)c2)CC1)Nc1cccc(C(F)(F)F)c1	9*	-0.4	i	i	i	-17	i	i	i
Brc1ccc(CSc2nnc(-c3ccccn3)n2Cc2ccco2)cc1	i	-2	-16*	i	i	-16	44%*	i	41%*
Cc1ccc(C)c(C(=O)COC(=O)c2cc(Cl)nc3ccccc23)c1	i	-1.2	-9.4*	i	i	-10	67%*	i	45%*
COc1cc(NC(=S)N2CCN(CCO)CC2)cc(OC)c1	i	0.42	i	i	i	-1	.	.	.
COc1ccc(OCc2cc(C(=O)N(C)CC3CCCCO3)no2)c(Cl)c1 (centres undefined)	i	-2.6	i	i	i	-8	.	.	.
O=C(/C=C/NNC(=O)c1cccc(Br)c1)c1cccc(Br)c1	i	1.4	-9*	-9*	i	-15	38%*	i	34%*
CCN1CCN(c2ccc(S(=O)(=O)N3CCOCC3)cc2NC(=O)C(C)Oc2cccc(Cl)c2)CC1 (centres undefined)	i	2.4	i	i	i	-11	.	.	.
CC(C)C(=O)NC(=S)N(Cc1ccccc1)Cc1ccccc1	i	-0.41	i	i	i	-6	.	.	.
O=C(CSc1ncn[nH]1)N1N=C2/C(=C/c3ccccc3)CCCC2C1c1ccccc1 (centres undefined)	i	-0.56	-12*	i	i	-9	52%*	i	33%*
Cc1ccc(-c2csc(NC(=S)NC(=O)c3cccs3)n2)cc1	i	1.8	i	i	i	-3	.	.	.
Cc1ccc(C(=O)C(OC(=O)CNC(=O)c2ccc(Cl)cc2)c2ccccc2)cc1 (centres undefined)	i	-0.71	i	i	i	-7	.	.	.
CCCn1cc(CN2CCCC(C(=O)c3cccc(OC(C)C)c3)C2)c(C)n1 (centres undefined)	i	0.01	i	i	i	-8	i	i	i
Cc1onc(-c2ccccc2Cl)c1C(=O)NCc1cccnc1	i	0.74	i	i	i	-6	.	.	.
COc1ccc(NS(=O)(=O)c2cc(NC(=O)C3CC3)ccc2N2CCCCC2)cc1	i	-1.1	i	i	i	-5	.	.	.
O=C(NNC(=S)NCc1ccccc1)c1ccccc1OC(F)F	i	-0.2	i	i	i	-7	.	.	.
CCCCN(CC)CCNC(=O)CN1C(=O)COc2ccc(S(=O)(=O)N3CCCC3)cc21	i	-1.4	i	i	i	-5	.	.	.
O=C(C[C@H]1C(=O)N(CCc2ccccc2)C[C@@H]1Cc1ccccc1)Nc1ccccc1	i	0.65	i	i	i	-4	.	.	.
COc1ccc(C(=O)C(OC(=O)c2ccccc2Cl)c2ccccc2)cc1 (centres undefined)	i	0.45	-8.1*	i	i	-10	60%*	i	24%*
Cc1c([N+](=O)[O-])c(C(=O)NC2CCCCC2)nn1C	i	0.49	i	i	i	-4	.	.	.
Oc1ccc(-c2nc3c4c(ncn3n2)-c2ccccc2CC42CCCC2)cc1	i	-0.84	-9*	i	i	-7	36%*	i	35%*
Cc1ccc(NCc2nc3ccccc3n2CCOc2ccccc2)cc1	i	-0.23	-12*	i	i	-7	40%*	i	38%*
Cc1cccc(S(=O)(=O)N2CCN(Cc3ccc4c(c3)OCO4)CC2)c1	i	-0.74	i	i	i	-8	i	i	i
COc1ccc(C)cc1NC(=O)C(OC(=O)CNC(=O)c1ccc(Br)cc1)c1ccccc1 (centres undefined)	i	1.1	-10*	i	i	-7	36%*	i	38%*
Cc1ccc(NC(=O)C(Nc2ccccc2)c2ccccc2)cc1 (centres undefined)	i	-0.1	i	i	i	-9	.	.	.
Cc1ccccc1CC1(CO)CCCN(C(=O)CCCN2CCCCC2=O)C1 (centres undefined)	i	-2.3	i	i	i	-1	.	.	.
SMILES	KCNQ1 inh	Kir21 block	KCNK9 block	KCNK3 inh	KCNQ1 act	hERG rescue	KCNK9 inh conf	Kir2-1 spec	HEK293 Tl ctr
Cc1ccc(NC(=O)Cc2ccc(-c3ccccc3)cc2)nc1	i	0.99	i	i	i	-3	.	.	.
Nc1[nH]n2c(=O)c3c(nc2c1N=Nc1ccccc1)CCCC3	i	0.06	i	i	i	-7	.	.	.
CC(c1ccco1)N(C(=O)CSc1ccc(Br)cc1)c1ccccn1 (centres undefined)	i	-6.4*	-8.9*	-9.8*	i	-15	i	37%*	38%*
COc1ccc(C(=O)NC(=S)Nc2ccc(CN3CCOCC3)cc2)cc1Br	i	-0.18	i	i	i	1	i	i	i
Cc1cccc(NC(=O)CCS(=O)(=O)c2cccc3nsnc23)c1C	i	-0.22	i	i	i	-8	.	.	.
Cc1ccc2oc(C(=O)N3CCC(O)(c4ccccc4)CC3)c(C)c2c1	i	-0.77	i	i	i	-6	.	.	.
CC(Sc1cccc[n+]1[O-])C(=O)NC1CCCCC1C (centres undefined)	.	.	.	i	.	.	.	.	.
Cc1ccc(Cl)cc1N1CCN(C(=O)c2ccc(CN3CCOCC3)cc2)CC1	i	-1.6	i	i	i	-3	.	.	.
Cc1nn(-c2ccccc2)c(C)c1NC(=O)COC(=O)c1cc([N+](=O)[O-])ccc1NCCO	i	1.7	i	i	i	-21	.	.	.
Oc1ccc(C2=NN(c3ccccc3)C(c3ccc(F)cc3)C2)cc1 (centres undefined)	i	0.75	-12*	i	i	-7	42%*	i	36%*
O=C(CN1CCN(S(=O)(=O)c2ccccc2)CC1)N1CCCCC1	.	.	.	i	.	.	.	.	.
COC(=O)[C@]1(CC(C)C)N[C@H](c2ccc(-c3cccc(Cl)c3)cc2)[C@@H]2C(=O)N(C)C(=O)[C@@H]21	i	-1	-10*	i	i	-17	54%*	i	40%*
